Values belong to the molecule of their own block, whether it stands above or below them. Calls of active or inactive are those of the source.
Columns and labels:
[1] = biological target: T1, Geranylgeranyl transferase type-2 (Rattus norvegicus, UniProt Q08602+Q08603); assay: Inhibition of recombinant rat RabGGTase expressed in Escherichia coli using Rab7 as substrate and [3H]geranylgeranyl pyrophosphate after 20 mins by liquid scintillation analysis
T1 sequence (Q08603 whole entry): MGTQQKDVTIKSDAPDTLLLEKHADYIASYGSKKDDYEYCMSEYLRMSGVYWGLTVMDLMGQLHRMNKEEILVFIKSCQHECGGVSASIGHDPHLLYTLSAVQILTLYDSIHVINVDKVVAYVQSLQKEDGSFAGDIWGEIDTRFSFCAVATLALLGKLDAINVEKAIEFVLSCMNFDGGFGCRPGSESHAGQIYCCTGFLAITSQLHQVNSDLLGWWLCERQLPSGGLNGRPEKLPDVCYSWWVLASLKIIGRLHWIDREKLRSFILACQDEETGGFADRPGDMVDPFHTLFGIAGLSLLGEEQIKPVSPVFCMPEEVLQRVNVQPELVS
T1 sequence (Q08602 whole entry): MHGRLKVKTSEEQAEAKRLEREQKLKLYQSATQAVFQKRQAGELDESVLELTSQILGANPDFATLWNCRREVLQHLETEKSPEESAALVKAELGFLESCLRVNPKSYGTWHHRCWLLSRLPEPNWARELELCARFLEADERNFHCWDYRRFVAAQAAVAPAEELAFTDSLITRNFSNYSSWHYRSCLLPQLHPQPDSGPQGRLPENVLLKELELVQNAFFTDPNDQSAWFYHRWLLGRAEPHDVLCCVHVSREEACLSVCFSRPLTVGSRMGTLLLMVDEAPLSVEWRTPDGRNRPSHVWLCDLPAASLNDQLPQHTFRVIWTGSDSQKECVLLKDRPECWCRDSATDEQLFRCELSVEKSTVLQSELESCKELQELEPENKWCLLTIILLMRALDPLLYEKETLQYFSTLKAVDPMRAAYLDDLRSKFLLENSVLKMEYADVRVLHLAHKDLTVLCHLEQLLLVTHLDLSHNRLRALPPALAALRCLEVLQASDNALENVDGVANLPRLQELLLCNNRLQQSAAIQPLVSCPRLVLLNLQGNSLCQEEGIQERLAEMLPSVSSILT

[2] = biological target: geranylgeranyltransferase type-I (Rattus norvegicus, UniProt P53610+Q04631); assay: Inhibition of recombinant rat GGtase-1 expressed in Escherichia coli using dansyl-GCVLL as substrate after 1.5 hrs by spectrofluorimetric analysis
[3] = biological target: Protein farnesyltransferase (Rattus norvegicus, UniProt Q02293+Q04631); assay: Inhibition of recombinant rat FTase expressed in Escherichia coli using dansyl-GCVLS as substrate after 1.5 hrs by spectrofluorimetric analysis
[4] = biological target: T2, Farnesyl pyrophosphate synthase (Homo sapiens, UniProt P14324); assay: Inhibition of FDPS (unknown origin) using [14C] IPP and GPP as substrate preincubated for 10 mins followed by substrate addition and measured after 30 min by liquid scintillation counting method
T2 sequence (P14324 whole entry): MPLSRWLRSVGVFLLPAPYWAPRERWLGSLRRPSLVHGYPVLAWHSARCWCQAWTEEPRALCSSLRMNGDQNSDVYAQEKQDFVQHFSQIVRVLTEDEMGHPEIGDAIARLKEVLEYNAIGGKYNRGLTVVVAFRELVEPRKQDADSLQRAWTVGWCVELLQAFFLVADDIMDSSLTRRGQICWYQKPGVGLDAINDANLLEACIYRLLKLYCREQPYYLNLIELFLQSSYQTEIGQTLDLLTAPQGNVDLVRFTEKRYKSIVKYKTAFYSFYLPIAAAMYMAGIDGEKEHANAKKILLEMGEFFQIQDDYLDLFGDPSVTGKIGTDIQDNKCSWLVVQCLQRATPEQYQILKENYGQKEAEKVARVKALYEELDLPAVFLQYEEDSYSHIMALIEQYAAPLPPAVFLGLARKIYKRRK

[5] = biological target: T3, Geranylgeranyl pyrophosphate synthase (Homo sapiens, UniProt O95749); assay: Inhibition of GGDPS (unknown origin) using [14C] IPP and FPP as substrate preincubated for 10 mins followed by substrate addition and measured after 30 min by liquid scintillation counting method
T3 sequence (O95749 whole entry): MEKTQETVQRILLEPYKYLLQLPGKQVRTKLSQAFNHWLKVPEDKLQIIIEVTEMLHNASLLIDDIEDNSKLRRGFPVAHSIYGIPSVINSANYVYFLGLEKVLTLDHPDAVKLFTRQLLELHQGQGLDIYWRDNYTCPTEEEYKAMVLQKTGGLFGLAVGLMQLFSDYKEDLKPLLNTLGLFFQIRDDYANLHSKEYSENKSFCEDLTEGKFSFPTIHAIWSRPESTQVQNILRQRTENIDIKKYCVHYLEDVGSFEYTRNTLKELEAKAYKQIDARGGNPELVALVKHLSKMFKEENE

[6] = biological target: T4, Farnesyl pyrophosphate synthase (Homo sapiens) (UniProt P14324); assay: Inhibition of FDPS in human RPMI8226 cells assessed as unmodified Rap1a level at =< 5 mM after 48 hrs by immunoblot analysis; type: cell-based
T4 sequence (whole entry): T2 sequence (P14324 whole entry)
Method in brief: (§1)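 RPMI-8226 cells were exposed for 48 h. The lowest effective concentration counts only when two read-outs agree. Unmodified Rap1a must be visible on immunoblot of whole-cell lysate, using an antibody that detects only unmodified protein.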

[7] = biological target: T4, Farnesyl pyrophosphate synthase (Homo sapiens); assay: Inhibition of FDPS in human RPMI8226 cells assessed as increase in intracellular lambda chain level at =< 5 mM after 48 hrs by ELISA; type: cell-based
Method in brief: (§2)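 RPMI-8226 cells were exposed for 48 h, and intracellular lambda light chain was measured by ELISA as percent of untreated control. The lowest effective concentration also requires unmodified Rap1a to be visible on whole-cell-lysate immunoblot with an unmodified-specific antibody. The ELISA rise must be statistically significant.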

[8] = biological target: T5, Geranylgeranyl transferase type-2 (Homo sapiens) (UniProt P53611+Q92696); assay: Inhibition of GGtase-2 in human cells assessed as increase in intracellular lambda chain at =< 5 mM level after 48 hrs by ELISA; type: cell-based
Method in brief: (§3)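 RPMI-8226 cells were incubated 48 h with the compound or medium alone. Intracellular lambda light chain was quantified by ELISA and expressed as percent of untreated control (mean ± SD, n=3). Significance versus control was judged by t-test, p<0.05.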

[9] = biological target: T5, Geranylgeranyl transferase type-2 (Homo sapiens); assay: Inhibition of GGtase-2 in human cells assessed as decrease in Rab6 level at =< 5 mM after 48 hrs by immunoblot analysis relative to control; type: cell-based
Method in brief: (§4)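 After 48 h treatment, RPMI-8226 cells were extracted with Triton X-114 to give a detergent (membrane) fraction, which was immunoblotted for Rab6. Rab6 band density was normalized to calnexin and expressed relative to untreated cells. Blots are representative of three independent studies.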

[10] = biological target: T6, Protein farnesyltransferase (Homo sapiens) (UniProt P49354+P49356); assay: Inhibition of FTase in human RPMI8226 cells assessed as disruption of H-ras farnesylation at 0.5 uM after 48 hrs by immunoblot analysis; type: cell-based
[11] = biological target: T7, Geranylgeranyl transferase type I (Homo sapiens) (UniProt P49354+P53609); assay: Inhibition of GGtase-1 in human RPMI8226 cells assessed as disruption of Rap1a geranylgeranylation at 0.5 uM after 48 hrs by immunoblot analysis; type: cell-based
[12] = biological target: T5, Geranylgeranyl transferase type-2 (Homo sapiens); assay: Inhibition of GGtase-2 in human cells assessed as minimum effective dose required for increase in intracellular lambda chain level after 48 hrs by ELISA; type: cell-based
Method in brief: (§5)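 The lowest effective concentration in RPMI-8226 cells after 48 h requires both criteria below: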

[13] = biological target: T5, Geranylgeranyl transferase type-2 (Homo sapiens); assay: Inhibition of GGtase-2 in human cells assessed as minimum effective dose causing => 20% decrease in Rab6 level after 48 hrs by immunoblot analysis; type: cell-based; method in brief: as §5
[14] = biological target: T6, Protein farnesyltransferase (Homo sapiens); assay: Inhibition of FTase in human RPMI8226 cells assessed as disruption of H-ras farnesylation at 1 to 5 mM incubated for 48 hrs by immunoblot analysis; type: cell-based
[15] = biological target: T7, Geranylgeranyl transferase type I (Homo sapiens); assay: Inhibition of GGtase-1 in human RPMI8226 cells assessed as disruption of Rap1a geranylgeranylation at 1 to 5 mM incubated for 48 hrs by immunoblot analysis; type: cell-based
[16] = biological target: T5, Geranylgeranyl transferase type-2 (Homo sapiens); assay: Inhibition of GGtase-2 in human RPMI8226 cells assessed as increase in intracellular lambda light chain level at 1 to 5 mM incubated for 48 hrs […]; type: cell-based; method in brief: as §3
[17] = biological target: T5, Geranylgeranyl transferase type-2 (Homo sapiens); assay: Inhibition of GGTase-2 in human RPMI8226 cells assessed as ratio of calnexin to Rab6 level at 1 mM after 48 hrs by immunoblot analysis relative to control; type: cell-based; method in brief: as §4
[18] = biological target: T5, Geranylgeranyl transferase type-2 (Homo sapiens); assay: Inhibition of GGTase-2 in human RPMI8226 cells assessed as ratio of calnexin to Rab6 level at […] after 48 hrs by immunoblot analysis relative to control; type: cell-based
[19] = biological target: T5, Geranylgeranyl transferase type-2 (Homo sapiens); assay: Inhibition of GGTase-2 in human RPMI8226 cells assessed as ratio of calnexin to Rab6 level at 5 mM after 48 hrs by immunoblot analysis relative to control; type: cell-based; method in brief: as §4
[20] = biological target: T4, Farnesyl pyrophosphate synthase (Homo sapiens)
[21] = biological target: T4, Farnesyl pyrophosphate synthase (Homo sapiens); remark: listed apart in the source
[22] = biological target: T4, Farnesyl pyrophosphate synthase (Homo sapiens); assay: Inhibition of FDPS in human RPMI8226 cells assessed as unmodified Rap1a level at =< 1 mM after 48 hrs by immunoblot analysis; type: cell-based; method in brief: as §1
[23] = biological target: T4, Farnesyl pyrophosphate synthase (Homo sapiens); assay: Inhibition of FDPS in human RPMI8226 cells assessed as increase in intracellular lambda chain level at =< 1mM after 48 hrs by ELISA; type: cell-based; method in brief: as §2
[24] = biological target: T5, Geranylgeranyl transferase type-2 (Homo sapiens); assay: Inhibition of GGtase-2 in human RPMI8226 cells assessed as increase in intracellular lambda chain at =< 1 mM level after 48 hrs by ELISA; type: cell-based; method in brief: as §3
[25] = biological target: T5, Geranylgeranyl transferase type-2 (Homo sapiens); assay: Inhibition of GGtase-2 in human RPMI8226 cells assessed as decrease in Rab6 level at =< 1 mM after 48 hrs by immunoblot analysis relative to control; type: cell-based; method in brief: as §4
[26] = biological target: T6, Protein farnesyltransferase (Homo sapiens); assay: Inhibition of FTase in human RPMI8226 cells assessed as disruption of H-ras farnesylation after 48 hrs by immunoblot analysis; type: cell-based
[27] = biological target: T7, Geranylgeranyl transferase type I (Homo sapiens); assay: Inhibition of GGtase-1 in human RPMI8226 cells assessed as disruption of Rap1a geranylgeranylation after 48 hrs immunoblot analysis; type: cell-based

IC50 [1]: > 1000 µM | IC50 [2]: > 1000 µM | IC50 [3]: > 1000 µM | IC50 [4]: > 100 µM | IC50 [5]: > 100 µM | inhibition [6]: inactive | inhibition [7]: inactive | inhibition [8]: inactive | inhibition [9]: inactive
SMILES: Cc1cc2ncn(CC(C(=O)O)P(=O)(O)O)c2cc1C (configuration not stated)

inhibition [10]: Active | inhibition [11]: Active
SMILES: CC[C@H](C)C(=O)O[C@H]1C[C@@H](C)C=C2C=C[C@H](C)[C@H](CC[C@@H]3C[C@@H](O)CC(=O)O3)[C@H]21

IC50 [1]: 198 µM | IC50 [2]: > 1000 µM | IC50 [3]: 125 µM | IC50 [4]: > 100 µM | IC50 [5]: > 100 µM | LED [12]: 1 mM | LED [13]: 1 mM | inhibition [14]: inactive | inhibition [15]: inactive | inhibition [16]: Active | fold change (FC) [17]: 0.6 | FC [18]: 0.4 | fold change (FC) [19]: 0.3 | LED [20]: 1 mM | LED [21]: 1 mM
SMILES: O=C(O)C(Cn1cnc2ccccc21)P(=O)(O)O (configuration not stated)

IC50 [1]: > 1000 µM | IC50 [2]: > 1000 µM | IC50 [3]: > 1000 µM | IC50 [4]: 1 µM | IC50 [5]: > 100 µM | inhibition [22]: inactive | inhibition [23]: inactive | inhibition [24]: inactive | inhibition [25]: inactive | inhibition [26]: inactive | inhibition [27]: inactive
SMILES: CC(Cn1cnc2ccccc21)(P(=O)(O)O)P(=O)(O)O

— ChEMBL document CHEMBL4312018, “Novel benzimidazole phosphonates as potential inhibitors of protein prenylation” (Bioorg Med Chem Lett, 2019)
